# Measured values reported in ChEMBL document CHEMBL1150404, “Synthesis, alpha 1-adrenoceptor antagonist activity, and SAR study of novel arylpiperazine derivatives of phenytoin” (Bioorg Med Chem, 2008).
# System: not listed separately
# Test: Antagonist activity at alpha-1-adrenoceptor in Wistar rat thoracic aorta assessed as inhibition of phenylephrine-induced contraction
# Type: functional, tissue-based
# In short: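 Male Wistar rats (200–350 g), thiopental 75 mg/kg ip; endothelium-denuded thoracic aorta rings (~4 mm) in Krebs–Henseleit, 37 °C, pH 7.4, O2/CO2 19:1. Cumulative phenylephrine curves (3·10^-9–3·10^-6 M) before and after 20 min with one of 3–4 antagonist concentrations per ring; 60 min recovery between curves.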
row,Structure (SMILES),pKb
1,COC(=O)C(C)N1C(=O)N(CC(O)CN2CCN(c3ccccc3OC)CC2)C(c2ccccc2)(c2ccccc2)C1=O (stereo not given),7.084
2,CCOc1ccccc1N1CCN(CC(O)CN2C(=O)N(C)C(=O)C2(c2ccccc2)c2ccccc2)CC1 (stereo not given),7.022

# Species on record: Rattus norvegicus
# Test: Selectivity of Ki for alpha-2-adrenoceptor to Ki for alpha-1-adrenoceptor in Wistar rat cerebral cortex membrane
# Type: tissue-based
row,Ratio Ki,Structure (SMILES)
1,4.04,COC(=O)CN1C(=O)N(CC(O)CN2CCN(c3ccccc3OC)CC2)C(c2ccccc2)(c2ccccc2)C1=O (stereo not given)
2,4.32,COC(=O)C(C)N1C(=O)N(CC(O)CN2CCN(c3ccccc3OC)CC2)C(c2ccccc2)(c2ccccc2)C1=O (stereo not given)
3,4.4,CCOc1ccccc1N1CCN(CC(O)CN2C(=O)N(C)C(=O)C2(c2ccccc2)c2ccccc2)CC1 (stereo not given)

# Target: not listed separately
# Test: Displacement of [3H]prazosin from alpha-1-adrenoceptor in Wistar rat cerebral cortex membrane
# Type: tissue-based
# In short: (§1)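 Rat brain homogenised in ice-cold 50 mM Tris–HCl pH 7.6, centrifuged twice at 20,000g for 20 min at 0–4 °C. Membranes incubated with [3H]prazosin 0.2 nM (α1) or [3H]clonidine 2 nM (α2) and 7–8 test concentrations (10^-11–10^-4 M). Filter-bound radioactivity counted by liquid scintillation; duplicates; curve-fitted, Ki by Cheng–Prusoff.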
row,Ki [pM],Structure (SMILES)
1,50,CCOc1ccccc1N1CCN(CCCCCCCn2ncc(N3CCN(CCOc4ccccc4OC)CC3)c(Cl)c2=O)CC1
2,200,COc1ccccc1N1CCN(CCCCCCn2nc(-n3ccc4ccccc43)ccc2=O)CC1
3,50,COc1ccccc1N1CCN(CCCCCCCn2ncc(N3CCN(CC4COc5ccccc5O4)CC3)c(Cl)c2=O)CC1 (stereo not given)
4,50,COc1ccccc1OCCN1CCN(c2cnn(CCCCN3CCN(c4ccccc4OC(C)C)CC3)c(=O)c2Cl)CC1
5,50,CCOc1ccccc1OCCN1CCN(c2cnn(CCCN3CCN(c4ccccc4OC(C)C)CC3)c(=O)c2Cl)CC1
6,100,COc1ccccc1N1CCN(CCCN2C(=O)C3Nc4ccccc4C3N(C)C2=O)CC1 (stereo not given)
7,50,CCOc1ccccc1N1CCN(CCCCCCn2ncc(N3CCN(CCOc4ccccc4OC)CC3)c(Cl)c2=O)CC1
8,50,CCOc1ccccc1OCCN1CCN(c2cnn(CCCN3CCN(c4ccccc4OCC)CC3)c(=O)c2Cl)CC1
9,100,COc1ccccc1N1CCN(CCN2C(=O)NC3c4ccccc4OC3C2=O)CC1 (stereo not given)
10,50,COc1ccccc1OCCN1CCN(c2cnn(CCCN3CCN(c4ccccc4OC(C)C)CC3)c(=O)c2Cl)CC1
11,200,COc1ccccc1N1CCN(CCCCCn2nc(-n3ccnc3)ccc2=O)CC1
12,100,COc1ccccc1N1CCN(C(C)CN2C(=O)C3Nc4ccccc4C3N(C)C2=O)CC1 (stereo not given)
13,100,COc1ccccc1N1CCN(CCCN2C(=O)C3Oc4ccccc4C3N(C)C2=O)CC1 (stereo not given)
14,500,COc1ccccc1N1CCN(CCN2C(=O)C3Nc4ccccc4C3N=C2C)CC1 (stereo not given)
15,50,COc1ccccc1OCCN1CCN(c2cnn(CCCCCCCN3CCN(c4ccccc4OC(C)C)CC3)c(=O)c2Cl)CC1
16,100,COc1ccccc1N1CCN(C(C)CCN2C(=O)NC3c4ccccc4NC3C2=O)CC1 (stereo not given)
17,100,COc1ccccc1N1CCN(C(C)CCN2C(=O)C3C(c4ccccc4N3C)N(C)C2=O)CC1 (stereo not given)
18,100,COc1ccccc1N1CCN(C(C)CN2C(=O)NC3c4ccccc4SC3C2=O)CC1 (stereo not given)
19,100,COc1ccccc1N1CCN(CCCN2C(=O)NC3c4ccccc4NC3C2=O)CC1 (stereo not given)
20,198000,COC(=O)CN1C(=O)N(CC(O)CN2CCN(c3ccccc3OC)CC2)C(c2ccccc2)(c2ccccc2)C1=O (stereo not given)
21,200,COc1ccccc1N1CCN(CCCn2nc(-n3ccnc3)ccc2=O)CC1

row,Ki [pM],Structure (SMILES)
1,50,CCOc1ccccc1OCCN1CCN(c2cnn(CCCN3CCN(c4ccccc4OC)CC3)c(=O)c2Cl)CC1
2,100,COc1ccccc1N1CCN(CCN2C(=O)C3Nc4ccccc4C3N(C)C2=O)CC1 (stereo not given)
3,100,COc1ccccc1N1CCN(CCCN2C(=O)C3Sc4ccccc4C3N(C)C2=O)CC1 (stereo not given)
4,100,COc1ccccc1N1CCN(C(C)CN2C(=O)C3Oc4ccccc4C3N(C)C2=O)CC1 (stereo not given)
5,100,COc1ccccc1N1CCN(CCCN2C(=O)NC3c4ccccc4N(C)C3C2=O)CC1 (stereo not given)
6,50,CCOc1ccccc1N1CCN(CCCn2ncc(N3CCN(CCOc4ccccc4OC)CC3)c(Cl)c2=O)CC1
7,100,COc1ccccc1N1CCN(C(C)CN2C(=O)C3Sc4ccccc4C3N(C)C2=O)CC1 (stereo not given)
8,100,COc1ccccc1N1CCN(C(C)CN2C(=O)C3C(c4ccccc4N3C)N(C)C2=O)CC1 (stereo not given)
9,100,COc1ccccc1N1CCN(CCN2C(=O)C3Sc4ccccc4C3N(C)C2=O)CC1 (stereo not given)
10,100,COc1ccccc1N1CCN(C(C)CCN2C(=O)NC3c4ccccc4OC3C2=O)CC1 (stereo not given)
11,50,CCOc1ccccc1OCCN1CCN(c2cnn(CCCCCCN3CCN(c4ccccc4OC(C)C)CC3)c(=O)c2Cl)CC1
12,200,O=c1ccc(-n2cnc3ccccc32)nn1CCCCCCCN1CCN(c2ccccc2Cl)CC1
13,100,COc1ccccc1N1CCN(CCN2C(=O)C3C(c4ccccc4N3C)N(C)C2=O)CC1 (stereo not given)
14,500,COc1ccc(Cl)cc1N1CCN(CCN2C(=O)C3Sc4ccccc4C3N=C2C)CC1 (stereo not given)
15,50,COc1ccccc1OCCN1CCN(c2cnn(CCCCCN3CCN(c4ccccc4OC(C)C)CC3)c(=O)c2Cl)CC1
16,50,COc1ccccc1OCCN1CCN(c2cnn(CCCCN3CCN(c4ccccc4OC)CC3)c(=O)c2Cl)CC1
17,240,COc1cc2nc(N3CCN(C(=O)c4ccco4)CC3)nc(N)c2cc1OC [PRAZOSIN]
18,100,COc1ccccc1N1CCN(C(C)CCN2C(=O)C3Sc4ccccc4C3N(C)C2=O)CC1 (stereo not given)
19,50,COc1ccccc1OCCN1CCN(c2cnn(CCCCCCN3CCN(c4ccccc4OC(C)C)CC3)c(=O)c2Cl)CC1
20,100,COc1ccccc1N1CCN(CCCN2C(=O)C3C(c4ccccc4N3C)N(C)C2=O)CC1 (stereo not given)
21,50,CCOc1ccccc1OCCN1CCN(c2cnn(CCCCCCCN3CCN(c4ccccc4OCC)CC3)c(=O)c2Cl)CC1

row,Ki [pM],Structure (SMILES)
1,100,COc1ccccc1N1CCN(C(C)CCN2C(=O)NC3c4ccccc4N(C)C3C2=O)CC1 (stereo not given)
2,50,CCOc1ccccc1OCCN1CCN(c2cnn(CCCCCCCN3CCN(c4ccccc4OC(C)C)CC3)c(=O)c2Cl)CC1
3,50,COc1ccccc1OCCN1CCN(c2cnn(CCN3CCN(c4ccccc4OC)CC3)c(=O)c2Cl)CC1
4,50,COc1ccccc1OCCN1CCN(c2cnn(CCCCCCCN3CCN(c4ccccc4OC)CC3)c(=O)c2Cl)CC1
5,100,COc1ccccc1N1CCN(C(C)CCN2C(=O)NC3c4ccccc4SC3C2=O)CC1 (stereo not given)
6,50,CCOc1ccccc1OCCN1CCN(c2cnn(CCCCCCCN3CCN(c4ccccc4OC)CC3)c(=O)c2Cl)CC1
7,50,CCOc1ccccc1OCCN1CCN(c2cnn(CCN3CCN(c4ccccc4OC(C)C)CC3)c(=O)c2Cl)CC1
8,104000,COC(=O)C(C)N1C(=O)N(CC(O)CN2CCN(c3ccccc3OC)CC2)C(c2ccccc2)(c2ccccc2)C1=O (stereo not given)
9,100,COc1ccccc1N1CCN(C(C)CN2C(=O)NC3c4ccccc4OC3C2=O)CC1 (stereo not given)
10,50,COc1ccccc1OCCN1CCN(c2cnn(CCCCCN3CCN(c4ccccc4OC)CC3)c(=O)c2Cl)CC1
11,50,CCOc1ccccc1N1CCN(CCCCn2ncc(N3CCN(CCOc4ccccc4OC)CC3)c(Cl)c2=O)CC1
12,200,COc1ccccc1N1CCN(CCCCCCCn2nc(-n3ccc4ccccc43)ccc2=O)CC1
13,50,CCOc1ccccc1OCCN1CCN(c2cnn(CCCCCN3CCN(c4ccccc4OCC)CC3)c(=O)c2Cl)CC1
14,50,CCOc1ccccc1OCCN1CCN(c2cnn(CCCCCCN3CCN(c4ccccc4OC)CC3)c(=O)c2Cl)CC1
15,100,COc1ccccc1N1CCN(C(C)CN2C(=O)NC3c4ccccc4NC3C2=O)CC1 (stereo not given)
16,100,COc1ccccc1N1CCN(CCN2C(=O)NC3c4ccccc4N(C)C3C2=O)CC1 (stereo not given)
17,500,COc1ccc(Cl)cc1N1CCN(CCN2C(=O)C3Nc4ccccc4C3N=C2C)CC1 (stereo not given)
18,50,CCOc1ccccc1OCCN1CCN(c2cnn(CCCCN3CCN(c4ccccc4OC(C)C)CC3)c(=O)c2Cl)CC1
19,50,CCOc1ccccc1OCCN1CCN(c2cnn(CCCCN3CCN(c4ccccc4OCC)CC3)c(=O)c2Cl)CC1
20,50,COc1ccccc1OCCN1CCN(c2cnn(CCCN3CCN(c4ccccc4OC)CC3)c(=O)c2Cl)CC1
21,500,COc1ccccc1N1CCN(CCN2C(=O)C3Sc4ccccc4C3N=C2C)CC1 (stereo not given)

row,Ki [pM],Structure (SMILES)
1,50,CCOc1ccccc1N1CCN(CCn2ncc(N3CCN(CCOc4ccccc4OC)CC3)c(Cl)c2=O)CC1
2,200,O=c1ccc(-n2ccnc2)nn1CCCN1CCN(c2ccccc2Cl)CC1
3,100,COc1ccccc1N1CCN(CCCN2C(=O)NC3c4ccccc4SC3C2=O)CC1 (stereo not given)
4,50,COc1ccccc1OCCN1CCN(c2cnn(CCCCCCN3CCN(c4ccccc4OC)CC3)c(=O)c2Cl)CC1
5,100,COc1ccccc1N1CCN(C(C)CCN2C(=O)C3Nc4ccccc4C3N(C)C2=O)CC1 (stereo not given)
6,50,CCOc1ccccc1OCCN1CCN(c2cnn(CCN3CCN(c4ccccc4OC)CC3)c(=O)c2Cl)CC1
7,100,COc1ccccc1N1CCN(CCN2C(=O)NC3c4ccccc4NC3C2=O)CC1 (stereo not given)
8,100,COc1ccccc1N1CCN(CCCN2C(=O)NC3c4ccccc4OC3C2=O)CC1 (stereo not given)
9,50,CCOc1ccccc1OCCN1CCN(c2cnn(CCCCCCN3CCN(c4ccccc4OCC)CC3)c(=O)c2Cl)CC1
10,50,CCOc1ccccc1OCCN1CCN(c2cnn(CCCCCN3CCN(c4ccccc4OC(C)C)CC3)c(=O)c2Cl)CC1
11,100,COc1ccccc1N1CCN(C(C)CN2C(=O)NC3c4ccccc4N(C)C3C2=O)CC1 (stereo not given)
12,50,CCOc1ccccc1OCCN1CCN(c2cnn(CCCCCN3CCN(c4ccccc4OC)CC3)c(=O)c2Cl)CC1
13,50,COc1ccccc1OCCN1CCN(c2cnn(CCN3CCN(c4ccccc4OC(C)C)CC3)c(=O)c2Cl)CC1
14,50,CCOc1ccccc1OCCN1CCN(c2cnn(CCN3CCN(c4ccccc4OCC)CC3)c(=O)c2Cl)CC1
15,50,CCOc1ccccc1N1CCN(CCCCCn2ncc(N3CCN(CCOc4ccccc4OC)CC3)c(Cl)c2=O)CC1
16,100,COc1ccccc1N1CCN(CCN2C(=O)NC3c4ccccc4SC3C2=O)CC1 (stereo not given)
17,100,COc1ccccc1N1CCN(C(C)CCN2C(=O)C3Oc4ccccc4C3N(C)C2=O)CC1 (stereo not given)
18,100,COc1ccccc1N1CCN(CCN2C(=O)C3Oc4ccccc4C3N(C)C2=O)CC1 (stereo not given)
19,50,CCOc1ccccc1OCCN1CCN(c2cnn(CCCCN3CCN(c4ccccc4OC)CC3)c(=O)c2Cl)CC1

# Target: not listed separately
# Test: Displacement of [3H]clonidine from alpha-2-adrenoceptor in Wistar rat cerebral cortex membrane
# Type: tissue-based
# In short: as §1
row,Ki [pM],Structure (SMILES)
1,800000,COC(=O)CN1C(=O)N(CC(O)CN2CCN(c3ccccc3OC)CC2)C(c2ccccc2)(c2ccccc2)C1=O (stereo not given)
2,449000,COC(=O)C(C)N1C(=O)N(CC(O)CN2CCN(c3ccccc3OC)CC2)C(c2ccccc2)(c2ccccc2)C1=O (stereo not given)
3,535000,CCOc1ccccc1N1CCN(CC(O)CN2C(=O)N(C)C(=O)C2(c2ccccc2)c2ccccc2)CC1 (stereo not given)
